Legend:
Assay type in all cases: cell-based
GluA2 S788A = GluA2 S788A (Rattus norvegicus, UniProt P19491, S809A); experiment: Whole-cell patch-clamp, current inhibition of alanine mutant S788A; details: S788 alanine substitution versus wild-type
In short: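 Alanine-substituted GluA2 transiently expressed in HEK293 cells. Whole-cell currents evoked by Glu via rapid theta-pipette solution exchange, co-applied with graded noncompetitive inhibitor concentrations. Normalized current concentration dependencies fitted with the logistic equation. Mutant IC50 expressed relative to the wild-type receptor value.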

GluA2 S615A = GluA2 S615A (Rattus norvegicus, UniProt P19491, S636A); experiment: Whole-cell patch-clamp, current inhibition of alanine mutant S615A
GluA2Del = GluA2Del (Rattus norvegicus, UniProt P19491, C610A/DEL399-404/DEL566-584/E587D/G405E/N256E/N406D/N413Q/S585D/S586T/V397L, form not given); details: for voltage dependence of current inhibition: GluA2Del receptor-mediated current; for Hill coefficient (nHill): GluA2Del, HEK293, 3 mM Glu co-application, −60 mV, 30 μM CTZ, logistic fit
GluA2F623A = GluA2F623A (Rattus norvegicus, UniProt P19491, F644A); experiment: Whole-cell patch-clamp, current inhibition of alanine mutant GluA2F623A
GluA2D519A = GluA2D519A (Rattus norvegicus, UniProt P19491, D540A); experiment: Whole-cell patch-clamp, current inhibition of alanine mutant GluA2D519A
In short: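 Rat GluA2 D519A transiently expressed in HEK293 cells (Lipofectamine 2000). Whole-cell recording at −60 mV with piezo-driven theta-pipette fast solution exchange. 500 ms co-applications of 3 mM Glu with graded test compound concentrations, 30 μM CTZ present throughout, Glu alone as control. Logistic fits of normalized currents gave IC50 and nHill, n = 7 cells. IC50 also expressed relative to wild-type.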

GluA2WT = GluA2WT (Rattus norvegicus, UniProt P19491); details: for voltage dependence of current inhibition: GluA2WT receptor-mediated current; for Hill coefficient (nHill): GluA2WT, HEK293, 3 mM Glu co-application, −60 mV, 30 μM CTZ, logistic fit

SMILES | effect of substitution on inhibition (GluA2 S788A) | change in IC50 value compared to wild-type (GluA2 S615A) | voltage dependence of current inhibition (GluA2Del) | Hill coefficient (nHill) (GluA2Del) | IC50 (GluA2F623A) | nHill (GluA2F623A; F623A mutant, 3 mM Glu, −60 mV, 30 μM CTZ) | IC50 (GluA2D519A) | nHill (GluA2D519A; D519A mutant, 3 mM Glu, −60 mV, 30 μM CTZ) | IC50 (GluA2WT) | voltage dependence of current inhibition (GluA2WT) | Hill coefficient (nHill) (GluA2WT) | change in IC50 value compared to wild-type (GluA2F623A; F623A mutant) | effect of substitution on inhibition (GluA2D519A; D519 alanine substitution versus wild-type)
CNC(=O)N1N=C(c2ccc(N)cc2)c2cc3c(cc2CC1C)OCO3 (stereo not shown) [GYKI, GYKI 53655] | Reduced affinity | two orders of magnitude increase | voltage independent | 1.29 ± 0.08 | 153 ± 8 µM | 1.18 ± 0.07 | 3.8 ± 0.58 µM | 1.58 ± 0.12 | 14.5 ± 1.6 µM | voltage independent | 1.29 ± 0.08 |  | 
N#Cc1ccccc1-c1cc(-c2ccccn2)cn(-c2ccccc2)c1=O [PMP, perampanel] | no appreciable effect |  | voltage independent | 1.08 ± 0.04 |  |  |  |  | 0.89 ± 0.07 µM | voltage independent | 1.08 ± 0.05 | two orders of magnitude increase | no appreciable effect

Source: paper PMC5033713 (Neuron, 2016)
